Results from ChEMBL document CHEMBL4177642, “Cyclic perylene diimide: Selective ligand for tetraplex DNA binding over double stranded DNA” (Bioorg Med Chem, 2017).
Active and inactive are the calls of the source. No cut-off for these calls is given here.

Key:
Calf thymus DNA [1] = assay: Binding affinity to calf thymus duplex DNA assessed as change in the intensities of negative band formation at 280 nm up to 10 uM by CD spectroscopic method; type: ADME, nucleic-acid assay, Bos taurus; conditions: cattle, 0.28 µM
Quadruplex DNA [2] = assay: Binding affinity to human TA-core of telomeric sequence G-quadruplex DNA assessed as change in melting temperature at 1.5 uM in presence of K+ by spectrophotometric analysis; type: nucleic-acid assay
Summary of the method: (§1)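 Melting of 1.5 μM TA-core followed by CD at 288 nm in 50 mM Tris-HCl pH 7.4 with 20 mM KCl or 20 mM NaCl. Run without or with 1.5 μM ligand (1:1 ligand:DNA), heating at 60 °C/h, data every 0.5 °C, 1 cm cell.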

Calf thymus DNA [3] = assay: Binding affinity to calf thymus duplex DNA assessed as change in the intensities of negative band formation at 280 nm up to 10 uM in presence of K+ by CD spectroscopic method; type: ADME, nucleic-acid assay, Bos taurus; conditions: cattle, 0.28 µM
Calf thymus DNA [4] = assay: Binding affinity to calf thymus duplex DNA assessed as isosbestic point at 5 uM by UV-vis spectrophotometric analysis; type: ADME, nucleic-acid assay, Bos taurus; conditions: cattle
Summary of the method: (§2)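 Absorption spectra at 25 °C of 5.0 μM ligand in 50 mM Tris-HCl pH 7.4, 0.10 M KCl, titrated with TA-core (0–15.7 μM) or CT-DNA (0–323.4 μM; concentration in base pairs).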

Quadruplex DNA [5] = assay: Binding affinity to human TA-core of telomeric sequence G-quadruplex DNA assessed as red shift at 500 nanometer at 5 uM in presence of 100 mM KCl by UV-vis spectrophotometric analysis; type: nucleic-acid assay; summary of the method: as §2
[6] = test system: double-stranded DNA oligonucleotide dsOligo (synthetic); assay: Binding affinity to synthetic duplex DNA oligonucleotide dsOligo assessed as change in melting temperature at 1.5 uM in presence of K+ by spectrophotometric analysis
Quadruplex DNA [7] = assay: Binding affinity to human TA-core of telomeric sequence G-quadruplex DNA assessed as change in entropy at 100 uM in presence of K+ by isothermal titration calorimetric method; type: nucleic-acid assay
Summary of the method: (§3)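 ITC at 25 °C: TA-core (10 μM in cell) annealed 95 °C 10 min, cooled 1.0 °C/min to 25 °C, in 50 mM AcOK-AcOH pH 5.5 (K+ lines) or AcONa-AcOH pH 5.5 (Na+ lines). Ligand at 100 μM in same buffer injected repeatedly (1.96 μL each). Solutions degassed 10 min; data fitted to an independent-site model.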

Calf thymus DNA [8] = assay: Binding affinity to calf thymus duplex DNA assessed as change in the intensities of negative band formation at 280 nm up to 10 uM in presence of Na+ by CD spectroscopic method; type: ADME, nucleic-acid assay, Bos taurus; conditions: cattle, 0.28 µM
Calf thymus DNA [9] = assay: Binding affinity to calf thymus duplex DNA assessed as hypochromic shift at 500 nanometer at 5 uM in presence of 100 mM KCl by UV-vis spectrophotometric analysis relative to control; type: ADME, nucleic-acid assay, Bos taurus; conditions: cattle; summary of the method: as §2
[10] = test system: double-stranded DNA oligonucleotide dsOligo (synthetic); assay: Binding affinity to synthetic duplex DNA oligonucleotide dsOligo assessed as increase in melting temperature at 3 to 4.5 uM in presence of K+ by spectrophotometric analysis
Quadruplex DNA [11] = assay: Binding affinity to human TA-core of telomeric sequence G-quadruplex DNA assessed as change in enthalpy at 100 uM in presence of K+ by isothermal titration calorimetric method; type: nucleic-acid assay; summary of the method: as §3
Quadruplex DNA [12] = assay: Binding affinity to human TA-core of telomeric sequence G-quadruplex DNA assessed as change in entropy at 100 uM in presence of Na+ by isothermal titration calorimetric method; type: nucleic-acid assay; summary of the method: as §3
Quadruplex DNA [13] = assay: Binding affinity to human TA-core of telomeric sequence G-quadruplex DNA assessed as change in melting temperature at 1.5 uM in presence of Na+ by spectrophotometric analysis; type: nucleic-acid assay; summary of the method: as §1
Calf thymus DNA [14] = assay: Binding affinity to calf thymus duplex DNA assessed as change in the intensities of positive band formation at 250 nm up to 10 uM by CD spectroscopic method; type: ADME, nucleic-acid assay, Bos taurus; conditions: cattle, 0.25 µM
[15] = Binding affinity to 27-mer DNA hairpin (unknown origin) at 100 uM in presence of Na+ by isothermal titration calorimetric method
Quadruplex DNA [16] = assay: Binding affinity to human TA-core of telomeric sequence G-quadruplex DNA assessed as stabilization of antiparallel G-quadruplex structure by measuring increase in intensities of positive band at 290 nanometer up to 7.5 uM in presence of K+ by CD spectroscopic method; type: nucleic-acid assay
[17] = Selectivity ratio of binding constant for human TA-core of telomeric sequence G-quadruplex DNA to binding conctant for calf thymus duplex DNA
Calf thymus DNA [18] = assay: Binding affinity to calf thymus duplex DNA assessed as change in the intensities of positive band formation at 250 nm up to 10 uM in presence of Na+ by CD spectroscopic method; type: ADME, nucleic-acid assay, Bos taurus; conditions: cattle, 0.25 µM
Quadruplex DNA [19] = assay: Binding affinity to human TA-core of telomeric sequence G-quadruplex DNA assessed as isosbestic point at 5 uM in presence of 100 mM KCl by UV-vis spectrophotometric analysis; type: nucleic-acid assay; summary of the method: as §2
Quadruplex DNA [20] = assay: Binding affinity to human TA-core of telomeric sequence G-quadruplex DNA assessed as stabilization of antiparallel G-quadruplex structure by measuring increase in intensities of negative band at 240 nanometer up to 7.5 uM in presence of K+ by CD spectroscopic method; type: nucleic-acid assay
Quadruplex DNA [21] = assay: Binding affinity to human TA-core of telomeric sequence G-quadruplex DNA assessed as stabilization of antiparallel structure formation up to 4.5 uM in presence of Na+ by CD spectroscopic method; type: nucleic-acid assay
Quadruplex DNA [22] = assay: Binding affinity to human TA-core of telomeric sequence G-quadruplex DNA assessed as hypochromic shift at 500 nanometer at 5 uM in presence of 100 mM KCl by UV-vis spectrophotometric analysis relative to control; type: nucleic-acid assay; summary of the method: as §2
Quadruplex DNA [23] = assay: Binding affinity to human TA-core of telomeric sequence G-quadruplex DNA assessed as hyperchromic shift at 550 nanometer at 5 uM in presence of 100 mM KCl by UV-vis spectrophotometric analysis relative to control; type: nucleic-acid assay; summary of the method: as §2
Calf thymus DNA [24] = assay: Binding affinity to calf thymus duplex DNA assessed as red shift at 500 nanometer at 5 uM in presence of 100 mM KCl by UV-vis spectrophotometric analysis; type: ADME, nucleic-acid assay, Bos taurus; conditions: cattle; summary of the method: as §2
Calf thymus DNA [25] = assay: Binding affinity to calf thymus duplex DNA assessed as hyperchromic shift at 550 nanometer at 5 uM in presence of 100 mM KCl by UV-vis spectrophotometric analysis relative to control; type: ADME, nucleic-acid assay, Bos taurus; conditions: cattle; summary of the method: as §2
Quadruplex DNA [26] = assay: Binding affinity to human TA-core of telomeric sequence G-quadruplex DNA assessed as change in enthalpy at 100 uM in presence of Na+ by isothermal titration calorimetric method; type: nucleic-acid assay; summary of the method: as §3
[27] = Binding affinity to 27-mer DNA hairpin (unknown origin) at 100 uM in presence of K+ by isothermal titration calorimetric method
[28] = Inhibition of telomerase (unknown origin) by TRAP assay; set-up: species or system Homo sapiens
Summary of the method: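 TRAP with a TRAPeze kit, using positive-control cell lysate (250 cells per reaction). Extension 30 °C 1 h, then 35 PCR cycles. Products run on 12.5% PAGE, GelStar-stained and analyzed per kit.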

DNA = assay: Binding affinity to Escherichia coli pUC19 duplex DNA assessed as unwinding of supercoiled DNA up to 40 uM after 1 hr in presence of human topoisomerase-1 by agarose gel electrophoresis; type: ADME, nucleic-acid assay
Summary of the method: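 pUC19 plasmid (0.025 μg/μL) preincubated 5 min at 37 °C with human Topo I (0.25 units/μL, 0.01% BSA) in 35 mM Tris-HCl pH 8.0, 72 mM KCl, 5 mM MgCl2, 5 mM DTT, 5 mM spermidine. Ligand then added and incubated 1 h at 37 °C. Stopped with SDS, proteinase K digested, phenol/chloroform extracted, run on 1% agarose, GelStar-stained.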

Calf thymus DNA [29] = assay: Binding affinity to calf thymus duplex DNA assessed as change in the intensities of positive band formation at 250 nm up to 10 uM in presence of K+ by CD spectroscopic method; type: ADME, nucleic-acid assay, Bos taurus; conditions: cattle, 0.25 µM
Quadruplex DNA [30] = assay: Binding affinity to human TA-core of telomeric sequence G-quadruplex DNA assessed as stabilization of antiparallel structure formation up to 5 equiv by CD spectroscopic method; type: nucleic-acid assay

Q: Which Activity (Calf thymus DNA [1]) does the source give for O=C1CCCCCC(=O)NCCCN2CCN(CCCN3C(=O)c4ccc5c6ccc7c8c(ccc(c9ccc(c4c59)C3=O)c86)C(=O)N(CCCN3CCN(CCCN1)CC3)C7=O)CC2 here?
A: Not Active

Q: And the ΔTm (Quadruplex DNA [2])?
A: 21 °C

Q: And the Activity (Calf thymus DNA [3])?
A: Not Active

Q: What about the Activity (Calf thymus DNA [4]) of the same compound?
A: 520 nm

Q: And the Activity (Quadruplex DNA [5])?
A: 13 nm

Q: And the deltaTm [6]?
A: -1 °C

Q: What about the -TdeltaS (Quadruplex DNA [7]) of the same compound?
A: -1.56 kcal/mol

Q: And the Activity (Calf thymus DNA [8])?
A: Not Active

Q: What about the Activity (Calf thymus DNA [9]) of the same compound?
A: 50%

Q: What about the Activity [10] of the same compound?
A: Not Active

Q: And the deltaH (Quadruplex DNA [11])?
A: -6.71 kcal/mol

Q: And the -TdeltaS (Quadruplex DNA [12])?
A: -1.7 kcal/mol

Q: What about the ΔTm (Quadruplex DNA [13]) of the same compound?
A: 14 °C

Q: What about the Activity (Calf thymus DNA [14]) of the same compound?
A: Not Active

Q: What about the Activity [15] of the same compound?
A: inactive

Q: What about the Activity (Quadruplex DNA [16]) of the same compound?
A: Active

Q: And the Selectivity ratio [17]?
A: 900

Q: And the Activity (Calf thymus DNA [18])?
A: Not Active

Q: And the Activity (Quadruplex DNA [19])?
A: 510 nm

Q: What about the Activity (Quadruplex DNA [20]) of the same compound?
A: Active

Q: And the Activity (Quadruplex DNA [21])?
A: Active

Q: And the Activity (Quadruplex DNA [22])?
A: 42%

Q: What about the Activity (Quadruplex DNA [23]) of the same compound?
A: 55%

Q: And the Activity (Calf thymus DNA [24])?
A: 8 nm

Q: And the Activity (Calf thymus DNA [25])?
A: 29%

Q: What about the deltaH (Quadruplex DNA [26]) of the same compound?
A: -7.14 kcal/mol

Q: What about the Activity [27] of the same compound?
A: inactive

Q: What about the IC50 [28] of the same compound?
A: 240 nM

Q: And the Activity (DNA)?
A: Not Active

Q: What about the Activity (Calf thymus DNA [29]) of the same compound?
A: Not Active

Q: What about the Activity (Quadruplex DNA [30]) of the same compound?
A: Active
